Rows were chosen to be rich in hits. Some 2.9% of all compounds tested hit in one or more screens of this group.
TRPC6 act: mouse TRPC6 channel activation; Q61143; HEK293-TRPC6 membrane potential dye fluorescence; hits give high values; B-score at 10 µM; hit rate 0.13% among 310,000; AID 2550;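 active = B-score of the integrated fluorescence ratio above library mean plus 3 SD, and starting fluorescence ratio within library mean plus 5 SD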;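 also: higher score means more depolarization so channel activation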
TRPC4 inh: inhibitors of mouse TRPC4 channel | HEK293 TRPC4beta/mu-opioid, DAMGO-evoked Fluo4 calcium flux; hits give low values | B-score at 10 µM | hit rate 0.39% among 300,000 | AID 2247;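 active = B-score over 3 SD under the library average, no early fluorescence shift, positive overall ratio signal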
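Assay system: TRPC4beta/mu-opioid receptor HEK293 cell line; compound dosing: single concentration per test compound; detection: Fluo4 Ca2+ flux fluorescence; evaluation: per-well B score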
TRPC4 PAM: allosteric potentiators of mouse TRPC4 channel. Q9QUQ5. HEK293 TRPC4beta/mu-opioid, DAMGO EC20, Fluo-4 Ca2+ flux; hits give high values. B-score at 10 µM. hit rate 0.42% among 310,000. AID 2227;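 active = B-score of calcium response area above 5 SD of library B-scores, with initial fluorescence ratio within 5 SD of library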;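 also: B-score of integrated fluorescence ratio over time as area under calcium response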
TRPC6 inh: blocks the mouse TRPC6 cation channel; AID 2553; hit rate 1.1% among 310,000; B-score at 10 µM; Q61143; HEK293-TRPC6, membrane potential dye, ACh-evoked depolarization; hits give low values;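 active = B-score under library mean minus 3 SD, initial fluorescence not abnormally high, positive integrated signal ratio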;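 also: B-score derived from integrated fluorescence ratio over the kinetic read; more negative B-score means stronger inhibition of depolarization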
Kir21 inh: inhibitors of mouse Kir2.1 inward-rectifier potassium channel. HEK293-Kir2.1, FluxOR thallium flux fluorescence; hits give low values. B-score at 10 µM. hit rate 0.85% among 310,000. AID 1672;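 active = fluorescence ratio B-score at or below minus 3 SD of library scores, with starting-brightness B-score within 2 SD, cut at about -4.2 in these data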;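 also: channel flux triggered by added potassium and thallium sulfate stimulus; B-score of peak minus minimum fluorescence over baseline after thallium stimulus; more negative B-score means stronger Kir2.1 block with less thallium influx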
Target sequence (P35561 whole entry, looked up): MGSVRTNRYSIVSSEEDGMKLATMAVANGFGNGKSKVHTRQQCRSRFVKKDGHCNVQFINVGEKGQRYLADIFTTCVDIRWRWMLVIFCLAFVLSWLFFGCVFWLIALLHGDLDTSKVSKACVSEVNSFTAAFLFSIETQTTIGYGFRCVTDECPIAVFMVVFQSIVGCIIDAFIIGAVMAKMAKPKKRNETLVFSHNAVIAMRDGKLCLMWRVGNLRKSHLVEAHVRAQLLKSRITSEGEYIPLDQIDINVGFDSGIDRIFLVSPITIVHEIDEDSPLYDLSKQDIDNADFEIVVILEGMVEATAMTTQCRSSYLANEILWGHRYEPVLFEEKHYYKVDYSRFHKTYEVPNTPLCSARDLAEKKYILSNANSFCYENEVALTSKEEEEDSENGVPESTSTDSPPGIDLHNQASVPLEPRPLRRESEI
TRPC4 act: opens the mouse TRPC4 cation channel; Q9QUQ5; HEK293 TRPC4beta/mu-opioid, Fluo4 calcium fluorescence; hits give high values; B-score at 10 µM; hit rate 0.49% among 310,000; AID 2237;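 active = B-score above 5 SD of library B-scores, and initial fluorescence ratio not above library mean plus 5 SD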;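 also: positive B-score marks a calcium rise read as TRPC4 activation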
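Material: TRPC4beta and mu-opioid receptor HEK293 stable cells | Incubation: 45 min room-temperature Fluo4 loading, 110 s read | Detection: Kinetic Fluo4 calcium fluorescence | Measure: Integrated baseline-normalised fluorescence ratio, converted to per-well B score | Benchmarks: Low control buffer alone, high control maximal DAMGO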
TRPC4 spec 2: mouse TRPC4 off-target activity of TRPC6 inhibitors, second screen; shares compounds with TRPC6 inh; HEK293 TRPC4/MOR, membrane potential dye fluorescence; channel activated by saturating DAMGO dose; inhibition, % at 10 µM; hit rate 42% among 920; AID 2776;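 active = compounds whose fluorescence signal differed from control wells by over 3 SD, either direction, in both duplicate plates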
TRPC4 spec: selectivity of TRPC6 inhibitors: effect on mouse TRPC4; shares compounds with TRPC6 inh; HEK293 TRPC4/mu-opioid, membrane potential fluorescence; activity change, negative = inhibition, % at 10 µM; hit rate 61% among 920; AID 2777;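 active = rise or fall in signal beyond 3 SD of buffer-only wells in both replicate plates, either sign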;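 also: integrated kinetic ratio of fluorescence range over baseline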
HEK293 MPD ctr 2-1: second check of TRPC6 inhibitor effects in parental HEK293 cells; shares compounds with TRPC6 inh; parental HEK293 membrane potential dye fluorescence; maximal acetylcholine challenge after compound addition; signal change vs control, % at 10 µM; hit rate 31% among 920;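 active = membrane potential signal moving either way by over 3 SD of the maximum-effect control, in both duplicate plates, meaning non-specific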
HEK293 MPD ctr-1: parental HEK293 nonspecific activity of TRPC6 inhibitors; shares compounds with TRPC6 inh; parental HEK293 membrane potential dye fluorescence; membrane potential signal change, % at 10 µM; hit rate 60% among 920; AID 2780;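 active = membrane potential signal shifting up or down by more than 3 SD of buffer-only wells, on both duplicate plates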
HEK293 MPD ctr-2: checks TRPC6 modulator effects in parental HEK293 cells | shares compounds with TRPC6 inh | membrane potential dye fluorescence | membrane potential signal change, % at 10 µM | hit rate 51% among 2,400;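 active = membrane potential signal moves up or down beyond 5 SD from buffer-only wells, on both duplicate plates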
HEK293 MPD ctr 2-2: second counter-screen for TRPC6 modulators: effect in parental HEK293 cells; shares compounds with TRPC6 inh; membrane potential dye fluorescence; after compound, maximal acetylcholine stimulation; inhibition, % at 10 µM; hit rate 14% among 2,400; AID 488926;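 active = membrane potential signal drops by more than 5 SD from the mean control signal, in both duplicate plates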;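 also: plate controls were acetylcholine ECmax control wells for no effect and buffer only wells for full effect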
TRPC4 ctr mod: mouse TRPC4 off-target activity of TRPC6 modulators. HEK293 TRPC4/mu-opioid, membrane potential fluorescence. hit rate 69% among 2,400. shares compounds with TRPC6 inh. percent change from control (negative = decrease, positive = increase), % at 10 µM;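 active = membrane potential signal moved up or down beyond 5 SD of buffer control wells, in both duplicate plates, actives on both sides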;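 also: plate controls were assay buffer wells for no effect and DAMGO maximal-effect wells for full effect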
TRPC4 ctr inh 2: second check of whether TRPC6 modulators also affect mouse TRPC4. shares compounds with TRPC6 inh. AID 488928. HEK293 TRPC4/mu-opioid, membrane potential dye fluorescence; stimulated with maximal-effect DAMGO. inhibition, % at 10 µM. hit rate 55% among 2,400;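 active = drop in membrane potential signal beyond 5 SD of the control wells in both duplicate plates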;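 also: TRPC4 counter screen for TRPC6 hits run under conditions tuned for TRPC6 not TRPC4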
TRPC6 block conf: confirmation of mouse TRPC6 inhibitors | shares compounds with TRPC6 inh | HEK293-TRPC6, membrane potential dye, ACh-evoked depolarization | hit rate 43% among 3,300 | inhibition, % at 10 µM;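 active = fluorescence ratio falls more than 5 SD below the full-stimulation control mean, in both duplicate runs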;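 also: integrated fluorescence ratio of peak minus minimum over baseline after agonist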
TRPC6 act conf: mouse TRPC6 activator confirmation; shares compounds with TRPC6 inh; HEK293-TRPC6 membrane potential dye fluorescence, FDSS; activation, % at 10 µM; hit rate 11% among 2,800; AID 488961;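 active = ratio signal rise beyond 5 SD above unstimulated control wells' mean, seen in both duplicate runs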;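 also: plate controls were buffer EC0 wells for no effect and acetylcholine ECmax response for full effect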
* = called active by the depositor.

For COc1ccc(/C=C2\C(=N)N3N=C(CC(=O)N4CCCCC4)SC3=NC2=O)cc1 the results were TRPC6 act 12.3*, TRPC4 inh inactive, TRPC4 PAM inactive, TRPC6 inh inactive, Kir21 inh 1.8, TRPC4 act inactive, HEK293 MPD ctr-2 135.5%*, HEK293 MPD ctr 2-2 inactive, TRPC4 ctr mod 22.0%*, TRPC4 ctr inh 2 inactive, TRPC6 block conf inactive and TRPC6 act conf 76.5%*.
For COc1ccc(-c2nnc(N(C)C(=O)c3cccnc3)s2)cc1 the results were TRPC6 act inactive, TRPC4 inh inactive, TRPC4 PAM inactive, TRPC6 inh -5.21*, Kir21 inh -0.66, TRPC4 act inactive, HEK293 MPD ctr-2 inactive, HEK293 MPD ctr 2-2 inactive, TRPC4 ctr mod inactive, TRPC4 ctr inh 2 inactive, TRPC6 block conf inactive and TRPC6 act conf inactive.
Screening COc1ccc2c(c1)CCCC21SC(NC(C)=O)=NN1C(C)=O (stereo unspecified) returned TRPC6 act inactive, TRPC4 inh inactive, TRPC4 PAM inactive, TRPC6 inh inactive, Kir21 inh -0.18 and TRPC4 act inactive.
`CC1(C)C[C@@H]2C[C@@](C)(CN2C(=O)c2cc(COc3cccc(C(F)(F)F)c3)on2)C1` gave TRPC6 act inactive, TRPC4 inh inactive, TRPC4 PAM inactive, TRPC6 inh inactive, Kir21 inh -0.01 and TRPC4 act inactive.
CCOc1ccc(OCc2ccc(C(=O)OCc3ccccn3)o2)cc1 was read as TRPC6 act inactive, TRPC4 inh inactive, TRPC4 PAM inactive, TRPC6 inh -6.04*, Kir21 inh 1.3, TRPC4 act inactive, HEK293 MPD ctr-2 inactive, HEK293 MPD ctr 2-2 inactive, TRPC4 ctr mod 11.0%*, TRPC4 ctr inh 2 inactive, TRPC6 block conf inactive and TRPC6 act conf inactive.
Cc1ccc(SCc2cc(=O)n(C)[nH]2)cc1 was read as TRPC6 act inactive, TRPC4 inh inactive, TRPC4 PAM inactive, TRPC6 inh inactive, Kir21 inh 0.32 and TRPC4 act inactive.
CCN1C(=O)/C(=C/c2ccc(N3CCCC3)cc2)NC1=S was read as TRPC6 act 29.9*, TRPC4 inh inactive, TRPC4 PAM inactive, TRPC6 inh inactive, Kir21 inh -5.76, TRPC4 act inactive, HEK293 MPD ctr-2 359.0%*, HEK293 MPD ctr 2-2 inactive, TRPC4 ctr mod 235.0%*, TRPC4 ctr inh 2 inactive, TRPC6 block conf inactive and TRPC6 act conf 43.5%*.
Screening O=C(Cn1ncc2c3ccccc3n(Cc3ccccc3)c2c1=O)NCc1ccco1 returned TRPC6 act inactive, TRPC4 inh inactive, TRPC4 PAM inactive, TRPC6 inh inactive, Kir21 inh 0.49 and TRPC4 act inactive.
CCOCCCn1c(=N)c(C(=O)NCc2ccc3c(c2)OCO3)cc2c(=O)n3cccc(C)c3nc21 was read as TRPC6 act inactive, TRPC4 inh inactive, TRPC4 PAM inactive, TRPC6 inh -5.11*, Kir21 inh 0.11, TRPC4 act inactive, HEK293 MPD ctr-2 inactive, HEK293 MPD ctr 2-2 inactive, TRPC4 ctr mod -12.0%*, TRPC4 ctr inh 2 35.5%*, TRPC6 block conf inactive and TRPC6 act conf inactive.
CCc1cccc(OCC(=O)Nc2ccccc2N2CCCC2)c1 was read as TRPC6 act inactive, TRPC4 inh inactive, TRPC4 PAM inactive, TRPC6 inh -6.1*, Kir21 inh -0.31, TRPC4 act inactive, HEK293 MPD ctr-2 inactive, HEK293 MPD ctr 2-2 inactive, TRPC4 ctr mod inactive, TRPC4 ctr inh 2 33.0%*, TRPC6 block conf inactive and TRPC6 act conf inactive.
O=C(Nc1ncnc2c1ncn2C1OC(COC(=O)c2ccccc2)C(F)C1O)c1ccccc1 (stereo unspecified) was read as TRPC6 act inactive, TRPC4 inh inactive, TRPC4 PAM inactive, TRPC6 inh inactive, Kir21 inh 2.89 and TRPC4 act inactive.
Screening O=C(CN(C(=O)CSc1nc2ccccc2o1)c1cccc(F)c1)NC1CCCCC1 returned TRPC6 act inactive, TRPC4 inh inactive, TRPC4 PAM inactive, TRPC6 inh inactive, Kir21 inh -0.64 and TRPC4 act inactive.
For CCOC(=O)c1c[nH]c2c(Cl)c(Cl)ccc2c1=O the results were TRPC6 act inactive, TRPC4 inh inactive, TRPC4 PAM inactive, TRPC6 inh -9.97*, Kir21 inh 0.4, TRPC4 act inactive, TRPC4 spec 2 inactive, TRPC4 spec -24.6%*, HEK293 MPD ctr 2-1 inactive, HEK293 MPD ctr-1 -298.0%*, TRPC6 block conf inactive and TRPC6 act conf inactive.
COCCNC(=O)c1cc2c(=O)n3cccc(C)c3nc2n(Cc2ccncc2)c1=N was read as TRPC6 act inactive, TRPC4 inh inactive, TRPC4 PAM inactive, TRPC6 inh -10.5*, Kir21 inh 1.42, TRPC4 act inactive, TRPC4 spec 2 78.0%*, TRPC4 spec -11.3%*, HEK293 MPD ctr 2-1 -118.0%*, HEK293 MPD ctr-1 -229.5%*, TRPC6 block conf inactive and TRPC6 act conf inactive.

From PubChem BioAssay
